As usually defined, the GI50 is the concentration at which growth is held to half of that of the control.

These results are taken from ChEMBL document CHEMBL4351017, “Selenocoumarins as new multitarget antiproliferative agents: Synthesis, biological evaluation and in silico calculations” (Eur J Med Chem, 2019).

Data set [1] concerns SW1573. As to the kind of experiment: Resistance factor, ratio of GI50 for antiproliferative activity against human SW1573 cells over-expressing P-gp incubated for 48 hrs in presence of P-gp and CYP3A4/5 inhibitor verapamil by sulforhodamine assay to GI50 for antiproliferative activity against human SW1573 cells incubated for 48 hrs in presence of P-gp and CYP3A4/5 inhibitor verapamil by sulforhodamine B assay. In kind it is functional. Put shortly:
(§1)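 Resistance factor: GI50 in SW1573/PGP divided by GI50 in wild-type SW1573. Both came from 48 h exposure, with or without 10 µM verapamil. GI50 values are from at least two independent experiments.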
For orientation: The SRB assay estimates cell density from bound dye.

Data set [2] relates to SW1573. Briefly: Antiproliferative activity against human SW1573 cells incubated for 48 hrs in presence of P-gp and CYP3A4/5 inhibitor verapamil by sulforhodamine B assay. As to conditions: SW1573, 48 h. In kind it is functional. Put shortly: (§2)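 Wild-type and P-gp-overexpressing SW1573 cells were grown in RPMI 1640 with 1 mM glutamine, 5% FBS and antibiotics at 37 °C. Cells were exposed for 48 h to serial decimal dilutions, 0.001–100 µM, with or without 10 µM verapamil. GI50 values come from at least two independent experiments, with SD.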

Data set [3] deals with SW1573. Briefly: Antiproliferative activity against human SW1573 cells over-expressing P-gp incubated for 48 hrs in absence of P-gp and CYP3A4/5 inhibitor verapamil by sulforhodamine B assay. In kind it is functional. As to conditions: SW1573, 48 h. Put shortly: as §2
The subject of data set [4] is SW1573. As to the kind of experiment: Antiproliferative activity against human SW1573 cells over-expressing P-gp incubated for 48 hrs in presence of P-gp and CYP3A4/5 inhibitor verapamil by sulforhodamine B assay. In kind it is functional. The note with it: SW1573, 48 h. Put shortly:
as §2

Data set [5] relates to SW1573. Briefly: Antiproliferative activity against human SW1573 cells incubated for 48 hrs in absence of P-gp and CYP3A4/5 inhibitor verapamil by sulforhodamine B assay. In kind it is functional. As to conditions: SW1573, 48 h. Put shortly:
as §2

Data set [6] deals with WiDr. Briefly: Antiproliferative activity against human WiDr cells assessed as growth inhibition measured after 48 hrs by sulforhodamine B assay. The data set is classed as functional. Put shortly: (§3)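 NCI protocol with minor modifications. DMSO stocks at 40 mM. Cells exposed for 48 h to serial decimal dilutions, 0.001–100 µM. GI50 in µM from at least two independent experiments, with SD.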

Data set [7] deals with HBL-100. Briefly: Antiproliferative activity against human HBL100 cells assessed as growth inhibition measured after 48 hrs by sulforhodamine B assay. In kind it is functional. As to conditions: HBL-100, 48 h. Put shortly: as §3
Data set [8] concerns A549. As to the kind of experiment: Antiproliferative activity against human A549 cells assessed as growth inhibition measured after 48 hrs by sulforhodamine B assay. In kind it is functional. As to conditions: A549, 48 h. Put shortly:
as §3

For data set [9], the system named is T47D. As to the kind of experiment: Antiproliferative activity against human T47D cells assessed as growth inhibition measured after 48 hrs by sulforhodamine B assay. In kind it is functional. Put shortly: as §3
For data set [10], the system named is HeLa. Briefly: Antiproliferative activity against human HeLa cells assessed as growth inhibition measured after 48 hrs by sulforhodamine B assay. The data set is classed as functional. Put shortly:
as §3

Data set [11] has as its system WiDr. Briefly: Potency index, ratio of GI50 for CDDP to test compound GI50 for antiproliferative activity against human WiDr cells. The data set is classed as functional.
The test system of data set [12] is HeLa. Briefly: Anticancer activity against human HeLa cells assessed as increase in ROS production at 1 uM measured after 48 hrs by ROS-GloTM H2O2 assay. The data set is classed as functional, cell-based. Put shortly:
(§4)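 HeLa cells in RPMI 1640 with 1 mM glutamine, 5% FBS and antibiotics, 37 °C, 5% CO2. Exposed to compound at 1 or 10 µM for 48 h. ROS (H2O2) read with a non-lytic, HRP-free luminescent kit per the manufacturer.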

Data set [13] has as its system T47D. Briefly: Potency index, ratio of GI50 for CDDP to test compound GI50 for antiproliferative activity against human T47D cells. The data set is classed as functional.
Data set [14] deals with T1, Histone deacetylase 8 (Homo sapiens) (UniProt Q9BY41).
T1 sequence (whole entry): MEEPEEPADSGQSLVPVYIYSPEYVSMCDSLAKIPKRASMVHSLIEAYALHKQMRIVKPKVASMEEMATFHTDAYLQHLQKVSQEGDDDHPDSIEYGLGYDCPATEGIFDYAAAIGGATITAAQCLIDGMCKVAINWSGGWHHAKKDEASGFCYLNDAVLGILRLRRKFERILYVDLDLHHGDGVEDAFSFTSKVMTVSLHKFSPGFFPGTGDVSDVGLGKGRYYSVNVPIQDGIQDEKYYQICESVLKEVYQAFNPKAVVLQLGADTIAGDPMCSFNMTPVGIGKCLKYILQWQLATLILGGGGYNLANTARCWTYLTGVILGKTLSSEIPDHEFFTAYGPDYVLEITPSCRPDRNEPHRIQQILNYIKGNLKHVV
As to the kind of experiment: Potency index, ratio of inhibition activity of trichostatin to inhibition activity of compound HDAC8 (unknown origin).

The subject of data set [15] is SW1573. As to the kind of experiment: Resistance factor, ratio of GI50 for antiproliferative activity against human SW1573 cells over-expressing P-gp incubated for 48 hrs in absence of P-gp and CYP3A4/5 inhibitor verapamil by sulforhodamine B assay to GI50 for antiproliferative activity against human SW1573 cells incubated for 48 hrs in absence of P-gp and CYP3A4/5 inhibitor verapamil by sulforhodamine B assay. The data set is classed as functional. Put shortly: as §1

Data set [16] is described as follows: (§5) Cytotoxicity against human hTERT-BJ cells assessed as growth inhibition measured after 48 hrs by sulforhodamine B assay. In kind it is cell-based. As to conditions: hTERT-BJ cells. Put shortly:
(§6)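 NCI protocol with minor modifications. Human tumour lines or fibroblasts in RPMI 1640 with 1 mM glutamine, 5% FBS and antibiotics, 37 °C, 5% CO2, low passage. DMSO stocks at 40 mM. Cells exposed for 48 h to serial decimal dilutions, 0.001–100 µM. GI50 in µM from at least two independent experiments, with SD.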

The subject of data set [17] is hTERT-BJ. The data set is described as §5. In kind it is cell-based. The note with it: htert-bj, 48 h. Put shortly:
as §6

In data set [18] the test system is HeLa. As to the kind of experiment: Anticancer activity against human HeLa cells assessed as increase in ROS production at 10 uM measured after 48 hrs by ROS-GloTM H2O2 assay. The data set is classed as functional, cell-based. Put shortly:
as §4

The source made the active and inactive calls. No cut-off for these calls is given here.

In the case of `CC(=O)O[C@H]1C(=O)[C@@]2(C)[C@H]([C@H](OC(=O)c3ccccc3)[C@]3(O)C[C@H](OC(=O)[C@H](O)[C@@H](NC(=O)c4ccccc4)c4ccccc4)C(C)=C1C3(C)C)[C@]1(OC(C)=O)CO[C@@H]1C[C@@H]2O` [PACLITAXEL], the RatioGI50 in data set [1] was 3. Moreover, the GI50 in [2] came out at 0.0016 µM; in data set [3] it was 0.196 µM; in [4], 0.0042 µM; in [5], 0.0015 µM.

Consider `CCOC(=[Se])Nc1ccc2c(C)cc(=O)oc2c1`, for which the GI50 in [6], in data set [7], in [8], in data set [9] and in data set [10] was > 100 µM each time.

`CC[C@]1(O)C[C@@H]2CN(CCc3c([nH]c4ccccc34)[C@@](C(=O)OC)(c3cc4c(cc3OC)N(C)[C@H]3[C@@](O)(C(=O)OC)[C@H](OC(C)=O)[C@]5(CC)C=CCN6CC[C@]43[C@@H]65)C2)C1` [VINBLASTINE]: in [1], the RatioGI50 was 1. In addition, the GI50 in data set [2] was 0.0008 µM; in data set [3], 2.05 µM; in data set [4], 0.001 µM; in data set [5], 0.0009 µM.

For the molecule `Cc1cc(=O)oc2cc(NC(=[Se])Nc3ccc4c(C)cc(=O)oc4c3)ccc12`, the RatioGI50 is 2.3 in data set [1], “<=6” in data set [11], “<=6” in data set [13] and 12 in [15]. For the same molecule, the GI50 in [2] is 9 µM; in data set [6], 4.5 µM; in data set [7], 3.5 µM; in [3], 55 µM; in data set [4], 21 µM; in data set [8] it was 3.2 µM. The GI50 stood at 4.5 µM in data set [5], 3.6 µM in [9] and 2.9 µM in data set [10]. The result in data set [12] was Active. Moreover, in [14], the Ratio stood at 1.65. In addition, the GI50 at 48 h in data set [16] is 4.9 µM.

On to `CCCCOC(=[Se])Nc1ccc2c(C)cc(=O)oc2c1`, for which, in data set [17], the GI50 result was “Nd(Insoluble)”.

Regarding `Cc1cc(=O)oc2cc(NC(=[Se])Nc3ccc(Br)cc3)ccc12`, the RatioGI50 in [1] is recorded as 1; in data set [11] it was “<=6”; in [13], “<=6”; in data set [15] it was 0.9. The GI50 in data set [2] was found to be 16 µM; in data set [6], 3.5 µM; in data set [7] it was 2.2 µM; in data set [3] it was 9.6 µM; in [4] it was 16 µM; in data set [8], 2.7 µM. The GI50 was found to be 11 µM in data set [5], 2.8 µM in data set [9] and 2.2 µM in [10]. Also, the result in data set [12] was Active. Also, the GI50 at 48 h in [16] was found to be 4.4 µM.

As to `COc1ccc(NC(=[Se])Nc2ccc3c(C)cc(=O)oc3c2)cc1`, the RatioGI50 is recorded as 2.5 in [1] and 1.7 in data set [15]. Also, the GI50 in data set [2] came to 10 µM; in data set [6], 23 µM; in data set [7] it was 38 µM; in data set [3], 24 µM; in data set [4], 25 µM; in data set [8] it was 28 µM. The figures for the 50% growth inhibitory concentration (GI50) in [5], in data set [9] and in data set [10] were 14 µM, 33 µM and 35 µM, respectively. The outcome in [18] was Active. In data set [16], the GI50 at 48 h is > 100 µM.

As for `CCCOC(=[Se])Nc1ccc2c(C)cc(=O)oc2c1`, the values for the RatioGI50 in data set [1] and in data set [15] were 3 and 2, respectively. Also, the GI50 in [2] was 12 µM; in data set [6] it was 42 µM; in data set [7], 34 µM; in data set [3], 32 µM; in data set [4], 35 µM; in data set [8], 37 µM. Further, the results for the GI50 in data set [5], in data set [9] and in data set [10] were 16 µM, 41 µM and 23 µM, respectively. Also, in [18], the result was Active. The GI50 at 48 h in data set [16] turned out to be 33 µM.

`COC(=[Se])Nc1ccc2c(C)cc(=O)oc2c1`: the GI50 in data set [6] is > 100 µM; in data set [7] it was > 100 µM; in [8], > 100 µM; in [9], > 100 µM; in data set [10], 78 µM.

As to `Cc1cc(=O)oc2cc(NC(=[Se])Nc3ccc(C(F)(F)F)cc3)ccc12`, the figures for the RatioGI50 in [1] and in data set [15] were 0.9 and 1.2, respectively. In addition, the GI50 stood at 26 µM in data set [2]; 6 µM in [6]; 13 µM in data set [7]; 24 µM in data set [3]; 22 µM in data set [4]; 8.6 µM in data set [8]. Further, the GI50 was found to be 20 µM in [5], 8.7 µM in data set [9] and 21 µM in data set [10]. For the same molecule, the result in [18] was Active. Also, the GI50 at 48 h in [16] turned out to be 32 µM.

With `CCCCNC(=[Se])Nc1ccc2c(C)cc(=O)oc2c1`, the RatioGI50 in [1] was 0.7; in [11], “<=6”; in [13], “<=6”; in [15], 0.8. For the same molecule, the concentration for 50% growth inhibition (GI50) in [2] came to 2.7 µM; in data set [6], 3.8 µM; in data set [7], 2.3 µM; in data set [3] it was 2.3 µM; in data set [4], 2 µM; in data set [8], 3 µM. Besides, the GI50 in [5] was 3 µM; in data set [9], 2.9 µM; in data set [10] it was 5.2 µM. Also, the result in data set [12] was Active. In data set [16], the GI50 at 48 h turned out to be 3.1 µM.

On to `Cc1cc(=O)oc2cc(NC(=[Se])Nc3ccccc3)ccc12`, for which the RatioGI50 in data set [1] came out at 0.8; in data set [15], 0.9. Further, the GI50 in [2] came out at 25 µM; in data set [6], 34 µM; in data set [7], 28 µM; in data set [3], 21 µM; in [4], 21 µM; in data set [8], 28 µM. The GI50 in data set [5] was 23 µM; in [9], 24 µM; in data set [10], 24 µM. The result in [18] was Active. Besides, the GI50 at 48 h in [16] was > 100 µM.
